In PMC6858927 (Investigational new drugs, 2019):

Experiments:
Format in all cases: cell-based
[1] = system: murine primary FLT3-ITD+/−/IDH2-R140Q+/− leukemia cells; test: CellTiter-Glo viability assay, ex vivo; conditions: Mus musculus, 72 h, read-out: IC50 cell viability
MOLM13 = test: MTT cell viability assay, AML cell line; conditions: Homo sapiens, MOLM-13, 72 h, read-out: mean IC50
How it was run: (§1)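 FLT3-ITD+ human AML lines (MOLM13-Res is a FLT3-inhibitor-resistant MOLM13 derivative carrying D835Y) were exposed to DMSO or increasing concentrations of test compound. MTT viability was read 72 h after drug addition. Response was expressed as mean percentage of DMSO-treated control at each concentration, with 3–6 replicates, and plotted as mean ± SD, n=12.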

MV4–11 = test: MTT cell viability assay, AML cell line; conditions: Homo sapiens, MV4-11, 72 h, read-out: mean IC50
How it was run: as §1

[2] = system: phospho-FLT3 and phospho-STAT5; conditions: Ba/F3 FLT3-ITD/D835Y or ITD/F691L, 4 hours

`C1=C/COCc2cc(ccc2OCCN2CCCC2)Nc2nccc(n2)-c2cccc(c2)COC/1` [Pacritinib, 11-(2-pyrrolidin-1-yl-ethoxy)-14,19-dioxa-5,7,26-triaza-tetracyclo[19.3.1.1(2,6). 1(8,12)]heptacosa-1(25),2(26),3,5,8,10,12(27),16,21,23-decaene] was tested, and the IC50 [1] was 8700 nM, the IC50 (MOLM13) was 73 nM and the IC50 (MV4–11) was 33 nM. For the same molecule, the “concentrations showing inhibition of phospho-FLT3 and phospho-STAT5” value [2] was 0.25 to 1 µM.
